# According to ChEMBL document CHEMBL1158809, “Pseudotrienic acids A and B, two bioactive metabolites from Pseudomonas sp. MF381-IODS” (2005):
# Active and inactive are the calls of the source. The calls are words filed in the database; no cut-off is given here.
# Legend:
# [1] = system: Fusarium oxysporum; assay: Antimicrobial activity against Fusarium oxysporum up to 100 ug/mL; type: functional, organism-based
# Procedure, shortened: (§1)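 Minimum inhibitory concentration was measured in a microtiter plate growth bioassay against a panel of human and agricultural fungal pathogens and Gram-positive and Gram-negative bacteria.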
# [2] = system: Drechslera; assay: Antimicrobial activity against Drechslera sorokiniana up to 100 ug/mL; type: functional, organism-based; procedure, shortened: as §1
# [3] = system: Microsporum canis; assay: Antimicrobial activity against Microsporum canis up to 100 ug/mL; type: functional, organism-based; procedure, shortened: as §1
# [4] = system: Staphylococcus aureus; assay: Antimicrobial activity against Staphylococcus aureus; type: functional
# [5] = system: Aspergillus fumigatus; assay: Antimicrobial activity against Aspergillus fumigatus up to 100 ug/mL; type: functional, organism-based; procedure, shortened: as §1
# [6] = system: Pseudomonas syringae; assay: Antimicrobial activity against Pseudomonas syringae pv. syringae; type: functional
# [7] = system: Heterobasidion annosum; assay: Antimicrobial activity against Heterobasidion annosum up to 100 ug/mL; type: functional, organism-based; procedure, shortened: as §1
# [8] = system: Pseudomonas savastanoi; assay: Antimicrobial activity against Pseudomonas savastanoi up to 100 ug/mL; type: functional, organism-based; procedure, shortened: as §1
# [9] = system: Fusarium culmorum; assay: Antimicrobial activity against Fusarium culmorum up to 100 ug/mL; type: functional, organism-based; procedure, shortened: as §1
# [10] = system: Candida albicans; assay: Antimicrobial activity against Candida albicans up to 100 ug/mL; type: functional, organism-based; procedure, shortened: as §1
MIC [4] [µg/mL],MIC [6] [µg/mL],Structure (SMILES),Activity [1],Activity [2],Activity [3],Activity [5],Activity [7],Activity [8],Activity [9],Activity [10]
70,70,CCCCCCCCCC(O)/C=C/C(C)=C/CC(=O)NC[C@H](O)[C@H](C)C(=O)NCC/C=C/C=C/C=C/C(=O)O (mixture of isomers) [PSEUDOTRIENIC ACID A],inactive,inactive,inactive,inactive,inactive,inactive,inactive,inactive
70,70,CCCCCCCC(O)/C=C/C(C)=C/CC(=O)NC[C@H](O)[C@H](C)C(=O)NCC/C=C/C=C/C=C/C(=O)O (mixture of isomers) [PSEUDOTRIENIC ACID B],inactive,inactive,inactive,inactive,inactive,inactive,inactive,inactive
